Source: ChEMBL document CHEMBL1141217, “cycloSal-PMEA and cycloAmb-PMEA: potentially new phosphonate prodrugs based on the cycloSal-pronucleotide approach” (J Med Chem, 2005)
Blank lines part the entries; values can stand above or below the compound they belong to. The source made the active and inactive calls. The rule behind the calls is not given here.

How the values were obtained:
Cholinesterase = Cholinesterase (Homo sapiens, UniProt P06276); assay: Inhibitory activity against human butyryl cholinesterase
[1] = Inhibitory activity against human acetyl cholinesterase
[2] = Half life in CEM/O cells; assay type: ADME, cell-based; settings: human, CEM/O cells (CCRF-CEM cell line)
Outline: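 Triester (1.5 mM stock in DMSO) incubated with CEM cell extract plus MgCl2 (70 mM stock) for 8 h. Stopped with acidic methanol, 5 min at 0 °C, centrifuged and filtered; supernatant analysed by reversed-phase HPLC with UV at 250 nm.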

[3] = Chemical stability in phosphate buffer at pH 7.3; assay type: physicochemical; settings: read-out: Stability (converted)
Outline: (§1)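 Triesters hydrolysed at 37 °C in phosphate buffer pH 7.3 or citrate buffer pH 2.0, with AZT as internal standard; final 0.96 mM triester, 24.8 mM buffer. Aliquots quenched with glacial acetic acid and frozen, then analysed by reversed-phase HPLC with UV at 250 nm. t1/2 from rate constants of starting-triester peak decay; mean of duplicates.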

CCRF-CEM = assay: Cytotoxicity against CEM/O cells; assay type: functional; settings: Homo sapiens
[4] = system: Human immunodeficiency virus 2; assay: Antiviral potency against HIV2 in CEM/O cells; assay type: functional, organism-based; settings: Human immunodeficiency virus 2, CEM/O
Outline: (§2)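 CEM cells at 4×10^5 cells/mL infected with HIV-1 or HIV-2 (ROD) at ~100 CCID50 per mL; virus stocks from infected MT-4 cell supernatants. Infected cells mixed with serial compound dilutions. After 4–5 days, giant cell formation scored microscopically; EC50 = concentration giving 50% protection.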

[5] = system: Human immunodeficiency virus 1; assay: Antiviral potency against HIV1 in CEM/O cells; assay type: functional, organism-based; settings: Human immunodeficiency virus 1, CEM/O; outline: as §2
[6] = LogP using HPLC method; assay type: physicochemical
[7] = Chemical stability in citrate buffer at pH 2.0; assay type: physicochemical; outline: as §1

Chain of Cholinesterase (P06276 whole entry): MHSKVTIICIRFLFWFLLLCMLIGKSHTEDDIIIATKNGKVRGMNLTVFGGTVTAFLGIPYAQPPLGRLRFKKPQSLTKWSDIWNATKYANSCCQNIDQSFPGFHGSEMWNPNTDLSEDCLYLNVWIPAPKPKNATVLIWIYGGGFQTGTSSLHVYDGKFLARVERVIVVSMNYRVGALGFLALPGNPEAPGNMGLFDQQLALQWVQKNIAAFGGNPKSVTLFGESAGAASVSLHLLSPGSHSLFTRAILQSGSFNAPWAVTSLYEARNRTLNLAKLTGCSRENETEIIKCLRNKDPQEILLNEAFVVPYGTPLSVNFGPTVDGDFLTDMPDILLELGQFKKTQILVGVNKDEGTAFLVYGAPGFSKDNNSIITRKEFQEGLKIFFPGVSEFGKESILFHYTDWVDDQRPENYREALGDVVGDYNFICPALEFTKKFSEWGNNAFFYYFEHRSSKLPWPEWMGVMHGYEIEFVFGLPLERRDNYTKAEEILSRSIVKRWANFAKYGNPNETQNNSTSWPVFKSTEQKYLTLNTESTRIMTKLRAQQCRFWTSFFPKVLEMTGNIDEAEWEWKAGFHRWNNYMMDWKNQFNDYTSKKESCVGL

Compound: Nc1ncnc2c1ncn2CCOCP1(=O)OCc2ccccc2O1 (stereo unspecified)
IC50 (Cholinesterase): > 50 µM | Activity [1]: inactive | half-life [2]: 0.1 h | half-life [3]: 0.09 h

Compound: Nc1ncnc2c1ncn2CCOCP(=O)(O)O [ADEFOVIR]
CC50 (CCRF-CEM): 50 µM | EC50 [4]: 10 µM | EC50 [5]: 10 µM

Compound: CC(C)(C)c1cccc2c1OP(=O)(COCCn1cnc3c(N)ncnc31)OC2 (stereo unspecified)
CC50 (CCRF-CEM): 29 µM | logP [6]: 0.47 | EC50 [4]: 4.5 µM | IC50 (Cholinesterase): > 50 µM | Stability [7]: 23.7 h | EC50 [5]: 3 µM | Activity [1]: inactive | half-life [2]: 3 h | half-life [3]: 4.05 h

EC50 [4]: 0.075 µM | EC50 [5]: 0.18 µM | half-life [3]: 14.7 h
Compound: CC(C)(C)C(=O)OCOP(=O)(COCCn1cnc2c(N)ncnc21)OCOC(=O)C(C)(C)C [ADEFOVIR DIPIVOXIL]
CC50 (CCRF-CEM): 0.74 µM

Compound: Cc1cccc2c1OP(=O)(COCCn1cnc3c(N)ncnc31)OC2 (stereo unspecified)
IC50 (Cholinesterase): > 50 µM | Activity [1]: inactive | half-life [2]: 0.6 h | half-life [3]: 0.56 h

Compound: Nc1ncnc2c1ncn2CCOCP1(=O)Nc2ccccc2CO1 (stereo unspecified)
CC50 (CCRF-CEM): 183 µM | logP [6]: 0.23 | EC50 [4]: 21 µM | IC50 (Cholinesterase): > 50 µM | Stability [7]: 9.6 h | EC50 [5]: 20 µM | Activity [1]: inactive | half-life [3]: 4 h

Compound: CC(C)(C)c1cc2c(c(C(C)(C)C)c1)OP(=O)(COCCn1cnc3c(N)ncnc31)OC2 (stereo unspecified)
CC50 (CCRF-CEM): 17 µM | logP [6]: 1.72 | EC50 [4]: 5.3 µM | IC50 (Cholinesterase): > 50 µM | Stability [7]: 9.6 h | EC50 [5]: 5.5 µM | Activity [1]: inactive | half-life [2]: 3 h | half-life [3]: 3.05 h

Compound: Nc1ncnc2c1ncn2CCOCP1(=O)Nc2cccc(F)c2CO1 (stereo unspecified)
CC50 (CCRF-CEM): 244 µM | logP [6]: 0.49 | EC50 [4]: 26 µM | IC50 (Cholinesterase): > 50 µM | EC50 [5]: 28 µM | Activity [1]: inactive | half-life [3]: 1.3 h

Compound: Cc1cccc2c1NP(=O)(COCCn1cnc3c(N)ncnc31)OC2 (stereo unspecified)
CC50 (CCRF-CEM): > 250 µM | logP [6]: 0.45 | EC50 [4]: 56 µM | IC50 (Cholinesterase): > 50 µM | Stability [7]: 29 h | EC50 [5]: 29 µM | Activity [1]: inactive | half-life [3]: 21.3 h
